Data published in ChEMBL document CHEMBL3593175, “Bicyclic [3.3.0]-Octahydrocyclopenta[c]pyrrolo Antagonists of Retinol Binding Protein 4: Potential Treatment of Atrophic Age-Related Macular Degeneration and Stargardt Disease” (J Med Chem, 2015).

How the values were obtained:
[1] = molecular target: T1, Retinol-binding protein 4 (Homo sapiens, UniProt P02753); assay: Displacement of [3H]-retinol from RBP4 (unknown origin) by scintillation proximity assay
[2] = molecular target: T1, Retinol-binding protein 4; assay: Inhibition of retinol-induced interaction of bacterially expressed MBP-tagged RBP4 (unknown origin) with Eu3+ cryptate labeled TTR by HTRF assay
[3] = test system: Rattus norvegicus; assay: Apparent terminal half life in Sprague-Dawley rat at 5 mg/kg, po by HPLC/MS/MS method; format: ADME, organism-based; conditions: in vivo
In short: (§1)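 Male Sprague Dawley rats, 3 per group, single dose: 2.0 mg/kg IV tail vein (0.4 mg/mL, 5 mL/kg; 3% DMA/45% PEG300/12% ethanol/40% sterile water) or 5.0 mg/kg oral gavage (0.5 mg/mL, 10 mL/kg; 2% Tween 80 in 0.9% saline). Plasma sampled pre-dose to 48 h, assayed by HPLC/MS/MS. Non-compartmental analysis; AUC by log/linear (IV) or linear up/log down trapezoidal (PO).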

[4] = test system: Liver; assay: Intrinsic clearance in mouse liver microsomes; format: ADME
[5] = test system: Rattus norvegicus; assay: Tmax in Sprague-Dawley rat at 5 mg/kg, po qd administered for 7 days measured on day 7 post last dose by HPLC/MS/MS method; format: ADME, organism-based; conditions: in vivo, 168 h
In short: (§2)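 Male Sprague Dawley rats (n=3) were dosed orally by gavage at 5 mg/kg (1.0 mg/mL) once daily on Days 1–7, with a vehicle group run in parallel. Plasma was taken pre-dose on Days 1–6, then pre-dose and at 0.25–48 h on Day 7, and analysed by HPLC/MS/MS. Non-compartmental PK; terminal half-life needed at least three non-zero points after Tmax.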

[6] = test system: Plasma; assay: Protein binding in rat plasma; format: ADME, cell-free
[7] = Plasma concentration in Sprague-Dawley rat at 5 mg/kg, po qd administered for 7 days measured on day 7 prior to administration of last dose by HPLC/MS/MS method; format: ADME, organism-based; in short: as §2
[8] = test system: Rattus norvegicus; assay: Decrease in RBP4 level in Sprague-Dawley rat plasma at 5 mg/kg, po relative to vehicle-treated control; format: functional; design: scale not given: the % may be the effect or the level left
In short: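 Male Sprague-Dawley rats were dosed by oral gavage at 10 mL/kg, with 2% Tween 80 in 0.9% saline as vehicle, […]. A vehicle-dosed group served as control. Whole blood was clotted for 30 min at room temperature, then centrifuged at 2000g for 15 min at 4°C to give serum. Serum RBP4 was measured by dual ELISA.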

[9] = test system: Rattus norvegicus; assay: Oral bioavailability in Sprague-Dawley rat at 5 mg/kg by HPLC/MS/MS method; format: ADME, organism-based; conditions: in vivo; in short: as §1
[10] = test system: Rattus norvegicus; assay: AUClast in Sprague-Dawley rat at 5 mg/kg, po qd administered for 7 days measured on day 7 post last dose by HPLC/MS/MS method; format: ADME, organism-based; design: dose 5 mg/kg, route oral, time 0 - last; conditions: in vivo, 168 h; in short: as §2
[11] = test system: Rattus norvegicus; assay: Cmax in Sprague-Dawley rat at 5 mg/kg, po measured on day 1 by HPLC/MS/MS method; format: ADME, organism-based; design: dose 5 mg/kg, route oral; conditions: in vivo
In short: (§3)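 Male Sprague Dawley rats (n=3) were given one 5 mg/kg oral gavage dose (1.0 mg/mL) on Day 1 in 2% Tween 80 in 0.9% saline. Plasma was sampled pre-dose and at 0.25–48 h and measured by HPLC/MS/MS. Non-compartmental analysis: Cmax and Tmax taken directly from the data; half-life from terminal regression over at least three non-zero points after Tmax.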

[12] = Metabolic stability in rat liver microsomes assessed as compound remaining at 10 uM after 30 mins; format: ADME; conditions: read-out: Stability
[13] = test system: Rattus norvegicus; assay: AUC (0 to infinity) in Sprague-Dawley rat at 5 mg/kg, po by HPLC/MS/MS method; format: ADME, organism-based; design: dose 5 mg/kg, time infinity, route oral; conditions: in vivo; in short: as §1
[14] = test system: Rattus norvegicus; assay: Tmax in Sprague-Dawley rat at 5 mg/kg, po by HPLC/MS/MS method; format: ADME, organism-based; conditions: in vivo; in short: as §1
[15] = molecular target: Cytochrome P450 2C19 (Homo sapiens, UniProt P33261); assay: Inhibition of CYP2C19 (unknown origin); format: ADME
Chain of Cytochrome P450 2C19 (P33261 whole entry): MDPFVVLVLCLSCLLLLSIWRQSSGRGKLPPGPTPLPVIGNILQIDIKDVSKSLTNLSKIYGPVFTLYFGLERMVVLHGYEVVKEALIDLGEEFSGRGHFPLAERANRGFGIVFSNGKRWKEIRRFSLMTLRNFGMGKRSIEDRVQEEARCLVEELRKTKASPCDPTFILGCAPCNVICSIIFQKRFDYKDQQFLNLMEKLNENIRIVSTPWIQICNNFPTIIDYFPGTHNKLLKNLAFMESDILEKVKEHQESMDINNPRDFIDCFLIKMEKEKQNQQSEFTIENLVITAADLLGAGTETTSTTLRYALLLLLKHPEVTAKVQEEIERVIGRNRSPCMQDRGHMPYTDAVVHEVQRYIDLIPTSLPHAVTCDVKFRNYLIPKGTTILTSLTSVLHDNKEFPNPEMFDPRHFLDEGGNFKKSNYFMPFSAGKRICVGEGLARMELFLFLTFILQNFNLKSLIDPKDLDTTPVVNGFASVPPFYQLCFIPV

[16] = test system: Rattus norvegicus; assay: AUClast in Sprague-Dawley rat at 5 mg/kg, po by HPLC/MS/MS method; format: ADME, organism-based; design: dose 5 mg/kg, time 0 - last, route oral; conditions: in vivo; in short: as §1
[17] = test system: Rattus norvegicus; assay: Apparent terminal half life in Sprague-Dawley rat at 2 mg/kg, iv by HPLC/MS/MS method; format: ADME, organism-based; conditions: in vivo; in short: as §1
[18] = test system: Rattus norvegicus; assay: Cmax in Sprague-Dawley rat at 5 mg/kg, po qd administered for 7 days measured on day 7 post last dose by HPLC/MS/MS method; format: ADME, organism-based; design: dose 5 mg/kg, route oral; conditions: in vivo, 168 h; in short: as §2
[19] = test system: Liver microsome; assay: Intrinsic clearance in human liver microsomes; format: ADME
[20] = Intrinsic clearance in cynomolgus monkey liver microsomes; format: ADME, Macaca fascicularis
[21] = test system: Rattus norvegicus; assay: Elimination half life in Sprague-Dawley rat at 5 mg/kg, po qd administered for 7 days measured on day 7 post last dose by HPLC/MS/MS method; format: ADME, organism-based; conditions: in vivo, 168 h; in short: as §2
[22] = test system: Rattus norvegicus; assay: Volume of distribution at steady state in Sprague-Dawley rat at 2 mg/kg, iv by HPLC/MS/MS method; format: ADME, organism-based; conditions: in vivo; in short: as §1
[23] = test system: Rattus norvegicus; assay: Tmax in Sprague-Dawley rat at 5 mg/kg, po measured on day 1 by HPLC/MS/MS method; format: ADME, organism-based; conditions: in vivo; in short: as §3
[24] = Metabolic stability in human liver microsomes assessed as compound remaining at 10 uM after 30 mins; format: ADME; conditions: read-out: Stability
[25] = test system: Rattus norvegicus; assay: Elimination half life in Sprague-Dawley rat at 5 mg/kg, po measured on day 1 by HPLC/MS/MS method; format: ADME, organism-based; conditions: in vivo; in short: as §3
[26] = test system: Rattus norvegicus; assay: Decrease in RBP4 level in Sprague-Dawley rat plasma at 5 mg/kg, po qd administered for 7 days measured on day 7 post last dose relative to vehicle-treated control; format: functional; design: scale not given: the % may be the effect or the level left
In short: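 Male Sprague Dawley rats received 5 mg/kg or vehicle by oral gavage once daily for 7 days, 3 per group. Whole blood clotted 30 min at room temperature, then was centrifuged at 2000g for 15 min at 4°C. Serum RBP4 was measured by dual ELISA kit per the manufacturer's instructions.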

[27] = molecular target: Cytochrome P450 3A4 (Homo sapiens, UniProt P08684); assay: Inhibition of CYP3A4 (unknown origin); format: ADME
Chain of Cytochrome P450 3A4 (P08684 whole entry): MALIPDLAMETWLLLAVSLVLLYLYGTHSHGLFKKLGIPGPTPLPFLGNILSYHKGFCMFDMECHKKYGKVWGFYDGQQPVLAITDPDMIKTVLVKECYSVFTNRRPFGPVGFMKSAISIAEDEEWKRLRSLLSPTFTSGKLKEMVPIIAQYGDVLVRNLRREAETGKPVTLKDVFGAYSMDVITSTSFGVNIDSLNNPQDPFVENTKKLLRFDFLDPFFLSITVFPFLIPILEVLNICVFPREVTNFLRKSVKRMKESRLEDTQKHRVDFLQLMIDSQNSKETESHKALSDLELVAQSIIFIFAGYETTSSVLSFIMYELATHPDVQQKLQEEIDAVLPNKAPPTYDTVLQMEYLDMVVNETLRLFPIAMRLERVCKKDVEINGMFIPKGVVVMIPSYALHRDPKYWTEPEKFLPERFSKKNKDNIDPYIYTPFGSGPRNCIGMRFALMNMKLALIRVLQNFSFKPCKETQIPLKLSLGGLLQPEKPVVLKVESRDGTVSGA

[28] = test system: Rattus norvegicus; assay: Cmax in Sprague-Dawley rat at 5 mg/kg, po by HPLC/MS/MS method; format: ADME, organism-based; design: dose 5 mg/kg, route oral; conditions: in vivo; in short: as §1
[29] = test system: Rattus norvegicus; assay: Plasma clearance in Sprague-Dawley rat at 2 mg/kg, iv by HPLC/MS/MS method; format: ADME, organism-based; conditions: in vivo; in short: as §1
[30] = test system: MDCK; assay: Apparent permeability across apical to basolateral side in MDCK cells expressing MDR1; format: ADME, cell-based, Canis lupus familiaris; conditions: dog
[31] = Plasma concentration in Sprague-Dawley rat at 5 mg/kg, po measured at 48 hrs post dose on day 1 by HPLC/MS/MS method; format: ADME, organism-based; in short: as §3
[32] = test system: Plasma; assay: Initial plasma concentration in Sprague-Dawley rat at 2 mg/kg, iv by HPLC/MS/MS method; format: ADME, organism-based; conditions: in vivo; in short: as §1
[33] = Plasma concentration in Sprague-Dawley rat at 5 mg/kg, po qd administered for 7 days measured at 4 hrs post dose on day 7 by HPLC/MS/MS method; format: ADME, organism-based; in short: as §2
[34] = Plasma concentration in Sprague-Dawley rat at 5 mg/kg, po qd administered for 7 days measured at 48 hrs post dose on day 7 by HPLC/MS/MS method; format: ADME, organism-based; in short: as §2
[35] = test system: Rattus norvegicus; assay: AUClast in Sprague-Dawley rat at 2 mg/kg, iv by HPLC/MS/MS method; format: ADME, organism-based; design: dose 2 mg/kg, time 0 - last, route intravenous; conditions: in vivo; in short: as §1
[36] = test system: MDCK; assay: Apparent permeability across basolateral to apical side in MDCK cells expressing MDR1; format: ADME, cell-based, Canis lupus familiaris; conditions: dog
[37] = test system: Liver microsome; assay: Intrinsic clearance in rat liver microsomes; format: ADME
[38] = molecular target: Cytochrome P450 2D6 (Homo sapiens, UniProt P10635); assay: Inhibition of CYP2D6 (unknown origin); format: ADME
Chain of Cytochrome P450 2D6 (P10635 whole entry): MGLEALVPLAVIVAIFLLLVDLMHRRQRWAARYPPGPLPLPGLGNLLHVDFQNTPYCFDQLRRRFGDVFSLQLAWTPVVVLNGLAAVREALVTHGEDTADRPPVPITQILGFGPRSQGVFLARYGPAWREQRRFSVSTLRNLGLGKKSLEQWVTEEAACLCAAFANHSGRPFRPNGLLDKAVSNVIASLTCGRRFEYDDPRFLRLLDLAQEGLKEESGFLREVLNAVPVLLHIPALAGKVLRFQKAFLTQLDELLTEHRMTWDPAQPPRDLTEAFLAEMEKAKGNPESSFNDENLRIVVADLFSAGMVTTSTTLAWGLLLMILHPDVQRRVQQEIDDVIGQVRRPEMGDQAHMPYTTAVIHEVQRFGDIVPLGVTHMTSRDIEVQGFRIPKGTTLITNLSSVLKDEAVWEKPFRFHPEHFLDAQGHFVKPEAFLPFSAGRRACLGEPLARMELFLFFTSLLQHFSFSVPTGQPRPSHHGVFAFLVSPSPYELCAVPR

[39] = test system: Rattus norvegicus; assay: AUClast in Sprague-Dawley rat at 5 mg/kg, po measured on day 1 by HPLC/MS/MS method; format: ADME, organism-based; design: dose 5 mg/kg, time 0 - last, route oral; conditions: in vivo; in short: as §3
[40] = Kinetic solubility in phosphate buffered saline at pH 7.4; format: physicochemical; conditions: buffer
[41] = molecular target: Voltage-gated inwardly rectifying potassium channel KCNH2 (Homo sapiens, UniProt Q12809); assay: Inhibition of human ERG expressed in HEK293 cells by patch clamp assay; format: cell-based
Chain of Voltage-gated inwardly rectifying potassium channel KCNH2 (Q12809 whole entry): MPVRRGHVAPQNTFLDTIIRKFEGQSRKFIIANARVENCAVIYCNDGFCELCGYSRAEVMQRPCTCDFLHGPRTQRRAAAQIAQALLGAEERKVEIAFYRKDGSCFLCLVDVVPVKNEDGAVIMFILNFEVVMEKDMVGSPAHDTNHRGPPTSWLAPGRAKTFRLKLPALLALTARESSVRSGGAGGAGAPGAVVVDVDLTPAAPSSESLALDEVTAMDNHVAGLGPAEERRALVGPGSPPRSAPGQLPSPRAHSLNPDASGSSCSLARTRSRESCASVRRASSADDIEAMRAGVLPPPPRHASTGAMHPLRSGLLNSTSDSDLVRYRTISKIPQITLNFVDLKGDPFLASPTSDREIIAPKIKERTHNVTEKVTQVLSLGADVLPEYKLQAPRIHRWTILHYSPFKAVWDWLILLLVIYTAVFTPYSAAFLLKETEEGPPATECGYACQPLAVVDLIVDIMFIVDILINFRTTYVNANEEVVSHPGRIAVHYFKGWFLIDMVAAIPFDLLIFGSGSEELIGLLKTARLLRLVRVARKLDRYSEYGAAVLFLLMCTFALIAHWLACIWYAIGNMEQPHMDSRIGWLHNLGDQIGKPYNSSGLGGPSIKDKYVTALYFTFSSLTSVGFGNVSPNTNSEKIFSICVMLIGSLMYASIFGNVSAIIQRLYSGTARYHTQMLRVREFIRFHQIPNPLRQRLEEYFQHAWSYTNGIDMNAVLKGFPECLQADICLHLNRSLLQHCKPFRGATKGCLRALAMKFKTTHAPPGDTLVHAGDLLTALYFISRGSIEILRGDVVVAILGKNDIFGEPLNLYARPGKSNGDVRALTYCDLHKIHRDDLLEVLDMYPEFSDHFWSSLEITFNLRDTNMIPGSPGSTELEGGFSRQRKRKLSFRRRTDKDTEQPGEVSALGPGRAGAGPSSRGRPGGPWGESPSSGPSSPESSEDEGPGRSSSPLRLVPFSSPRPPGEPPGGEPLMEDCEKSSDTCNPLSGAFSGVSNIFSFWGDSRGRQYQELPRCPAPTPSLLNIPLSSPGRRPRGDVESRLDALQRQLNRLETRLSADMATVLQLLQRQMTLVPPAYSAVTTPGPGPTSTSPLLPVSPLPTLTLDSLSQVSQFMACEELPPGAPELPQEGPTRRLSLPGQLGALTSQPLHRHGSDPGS

[42] = molecular target: Cytochrome P450 2C9 (Homo sapiens, UniProt P11712); assay: Inhibition of CYP2C9 (unknown origin)
Chain of Cytochrome P450 2C9 (P11712 whole entry): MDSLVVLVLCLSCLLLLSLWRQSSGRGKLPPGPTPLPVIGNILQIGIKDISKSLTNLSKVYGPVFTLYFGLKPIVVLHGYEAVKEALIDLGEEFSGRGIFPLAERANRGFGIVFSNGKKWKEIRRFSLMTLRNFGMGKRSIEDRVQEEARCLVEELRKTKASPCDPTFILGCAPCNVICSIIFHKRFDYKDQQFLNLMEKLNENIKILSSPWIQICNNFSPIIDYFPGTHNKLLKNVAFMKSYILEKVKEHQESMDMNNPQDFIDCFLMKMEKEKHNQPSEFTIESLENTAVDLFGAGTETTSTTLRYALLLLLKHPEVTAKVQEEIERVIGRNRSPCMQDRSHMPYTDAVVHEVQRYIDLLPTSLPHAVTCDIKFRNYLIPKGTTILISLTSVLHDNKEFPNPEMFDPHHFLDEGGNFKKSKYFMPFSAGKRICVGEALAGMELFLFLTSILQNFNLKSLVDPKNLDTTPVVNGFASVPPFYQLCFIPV

[43] = molecular target: T2, Nuclear receptor subfamily 1 group I member 2 (Homo sapiens, UniProt O75469); assay: Activation of human PXR; format: ADME
T2 sequence (O75469 whole entry): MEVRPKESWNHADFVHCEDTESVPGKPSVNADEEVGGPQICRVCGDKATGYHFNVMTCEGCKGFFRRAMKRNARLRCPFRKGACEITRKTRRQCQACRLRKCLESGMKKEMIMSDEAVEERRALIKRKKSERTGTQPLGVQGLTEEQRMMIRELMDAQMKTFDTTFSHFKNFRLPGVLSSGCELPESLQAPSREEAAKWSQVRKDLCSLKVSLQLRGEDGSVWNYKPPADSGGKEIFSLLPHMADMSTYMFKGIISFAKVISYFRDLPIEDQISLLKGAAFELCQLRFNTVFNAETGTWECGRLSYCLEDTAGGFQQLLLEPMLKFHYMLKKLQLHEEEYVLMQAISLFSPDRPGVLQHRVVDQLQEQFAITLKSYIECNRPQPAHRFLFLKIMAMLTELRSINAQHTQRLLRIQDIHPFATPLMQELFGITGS

[44] = test system: Rattus norvegicus; assay: AUC (0 to infinity) in Sprague-Dawley rat at 2 mg/kg, iv by HPLC/MS/MS method; format: ADME, organism-based; design: dose 2 mg/kg, route intravenous, time infinity; conditions: in vivo; in short: as §1

Cc1cc(C(=O)O)nc(N2C[C@H]3C[C@@H](c4cccc(F)c4Cl)C[C@H]3C2)n1
IC50 [1]: 137 nM
IC50 [2]: 504 nM

Cc1sc(N2C[C@H]3C[C@@H](c4ccccc4C(F)(F)F)C[C@H]3C2)nc1C(=O)O
IC50 [1]: 29.3 nM
IC50 [2]: 495 nM

Cc1cc(C(=O)O)nc(N2C[C@H]3C[C@@H](c4ccccc4C(F)(F)F)C[C@H]3C2)n1
betat1/2(app) [3]: 38.8 h
CLH [4]: < 0.7 microL/ml/min
Tmax [5]: 2.17 h
PPB [6]: 99.4%
concentration at 168 h [7]: 148 µM
Activity [8]: 85%
F [9]: 143%
AUClast [10]: 6380 ng·h/mL
Cmax [11]: 66.5 µM
remaining at 0.5 h, 10 µM [12]: 93%
AUC [13]: 3636 µM·h
Tmax [14]: 2.67 h
IC50 [15]: > 34000 nM
AUClast [16]: 2011 µM·h
betat1/2(app) [17]: 22 h
Cmax [18]: 183 µM
CLH [19]: < 0.7 microL/ml/min
CLH [20]: 0.7 microL/ml/min
beta t1/2 [21]: 49.4 h
Vdss [22]: 0.156 L/kg
Tmax [23]: 2.75 h
remaining at 0.5 h, 10 µM [24]: 94%
beta t1/2 [25]: 31.9 h
Activity [26]: 95%
IC50 [27]: > 34000 nM
Cmax [28]: 62.2 µM
CL [29]: 5.06 mL/h/kg
Papp [30]: 74.7 ×10⁻⁶ cm/s
concentration at 48 h [31]: 20 µM
C0 [32]: 58.6 µM
concentration at 4 h [33]: 179 µM
concentration at 48 h [34]: 97.1 µM
AUClast [35]: 795 µM·h
Papp [36]: 82.2 ×10⁻⁶ cm/s
CLH [37]: < 0.7 microL/ml/min
IC50 [38]: > 34000 nM
AUClast [39]: 1695 µM·h
Kinetic_solubility [40]: > 100 µM
IC50 [41]: > 30000 nM
IC50 [42]: > 34000 nM
Activity [43]: Not Active
AUC [44]: 1017 µM·h

Cc1cc(C(=O)O)nc(N2C[C@H]3C[C@@H](c4cccc(F)c4C(F)(F)F)C[C@H]3C2)n1
IC50 [1]: 196 nM
